Laboratory results: ChEMBL document CHEMBL4765243, “Discovery of Novel Bromophenol-Thiosemicarbazone Hybrids as Potent Selective Inhibitors of Poly(ADP-ribose) Polymerase-1 (PARP-1) for Use in Cancer” (J Med Chem, 2019)

System: SK-OV-3
Test: Antiproliferative activity against human SK-OV-3 cells assessed as cell growth inhibition at 20 uM incubated for 48 hrs by MTT assay relative to control
Type: functional
Details: not given

SMILES	inhibition at 20 µM [%]
CNC(=S)N/N=C/c1cc(OC)c(OC)c(Br)c1Br	18.3
COc1cc(/C=N/NC(=S)Nc2ccccc2)c(Br)c(Br)c1O	65.5
COc1cc(/C=N/NC(=S)Nc2ccc(F)cc2)cc(Br)c1OC	42.4
Oc1cc(/C=N/NC(=S)Nc2ccccc2)c(Br)c(Br)c1O	54.6
COc1ccc(/C=N/NC(N)=S)c(Br)c1O	9.92
COc1cc(Br)c(/C=N/NC(=S)Nc2ccccc2)cc1OC	41.3
COc1cc(/C=N/NC(=S)Nc2ccccc2)cc(Br)c1OC	55.5
COc1cc(/C=N/NC(=S)NCCCN2CCOCC2)cc(Br)c1OC	37.7
COc1cc(/C=N/NC(N)=S)cc(Br)c1O	21.6
CNC(=S)N/N=C/c1cc(Br)c(OC)c(OC)c1	32.9
COc1cc(/C=N/NC(=S)Nc2ccc(Oc3ccccc3)cc2)c(Br)c(Br)c1OC	15
NC(=S)N/N=C/c1cc(O)c(O)c(Br)c1	< 0
NC(=S)N/N=C/c1cc(O)c(O)c(Br)c1Br	60.7
COc1cc(/C=N/NC(=S)Nc2ccccc2)ccc1O	45.3

System: Bel-7402
Test: Antiproliferative activity against human Bel-7402 cells assessed as cell growth inhibition at 20 uM incubated for 48 hrs by MTT assay relative to control
Type: functional
Details: not given

SMILES	inhibition at 20 µM [%]
CNC(=S)N/N=C/c1cc(OC)c(OC)c(Br)c1Br	3.9
COc1cc(/C=N/NC(=S)Nc2ccccc2)c(Br)c(Br)c1O	39.5
COc1cc(/C=N/NC(=S)Nc2ccc(F)cc2)cc(Br)c1OC	48.2
Oc1cc(/C=N/NC(=S)Nc2ccccc2)c(Br)c(Br)c1O	73.1
COc1ccc(/C=N/NC(N)=S)c(Br)c1O	21.4
COc1cc(Br)c(/C=N/NC(=S)Nc2ccccc2)cc1OC	19.3
COc1cc(/C=N/NC(=S)Nc2ccccc2)cc(Br)c1OC	75.2
COc1cc(/C=N/NC(=S)NCCCN2CCOCC2)cc(Br)c1OC	39.4
COc1cc(/C=N/NC(N)=S)cc(Br)c1O	32.3
CNC(=S)N/N=C/c1cc(Br)c(OC)c(OC)c1	29.6
COc1cc(/C=N/NC(=S)Nc2ccc(Oc3ccccc3)cc2)c(Br)c(Br)c1OC	< 0
NC(=S)N/N=C/c1cc(O)c(O)c(Br)c1	< 0
NC(=S)N/N=C/c1cc(O)c(O)c(Br)c1Br	69.3
COc1cc(/C=N/NC(=S)Nc2ccccc2)ccc1O	41

System: HepG2
Test: Antiproliferative activity against human HepG2 cells assessed as cell growth inhibition at 20 uM incubated for 48 hrs by MTT assay relative to control
Type: functional
Details: not given

SMILES	inhibition at 20 µM [%]
CNC(=S)N/N=C/c1cc(OC)c(OC)c(Br)c1Br	38.9
COc1cc(/C=N/NC(=S)Nc2ccccc2)c(Br)c(Br)c1O	57.1
COc1cc(/C=N/NC(=S)Nc2ccc(F)cc2)cc(Br)c1OC	32.3
Oc1cc(/C=N/NC(=S)Nc2ccccc2)c(Br)c(Br)c1O	72.9
COc1ccc(/C=N/NC(N)=S)c(Br)c1O	38.5
COc1cc(Br)c(/C=N/NC(=S)Nc2ccccc2)cc1OC	67
COc1cc(/C=N/NC(=S)Nc2ccccc2)cc(Br)c1OC	40
COc1cc(/C=N/NC(=S)NCCCN2CCOCC2)cc(Br)c1OC	35.2
COc1cc(/C=N/NC(N)=S)cc(Br)c1O	29.6
CNC(=S)N/N=C/c1cc(Br)c(OC)c(OC)c1	57.2
COc1cc(/C=N/NC(=S)Nc2ccc(Oc3ccccc3)cc2)c(Br)c(Br)c1OC	< 0
NC(=S)N/N=C/c1cc(O)c(O)c(Br)c1	< 0
NC(=S)N/N=C/c1cc(O)c(O)c(Br)c1Br	65.8
COc1cc(/C=N/NC(=S)Nc2ccccc2)ccc1O	58.4

System: Caco-2
Test: Antiproliferative activity against human Caco-2 cells assessed as cell growth inhibition at 20 uM incubated for 48 hrs by MTT assay relative to control
Type: functional
Details: not given

SMILES	inhibition at 20 µM [%]
CNC(=S)N/N=C/c1cc(OC)c(OC)c(Br)c1Br	< 0
COc1cc(/C=N/NC(=S)Nc2ccccc2)c(Br)c(Br)c1O	34.9
COc1cc(/C=N/NC(=S)Nc2ccc(F)cc2)cc(Br)c1OC	49.1
Oc1cc(/C=N/NC(=S)Nc2ccccc2)c(Br)c(Br)c1O	76.4
COc1ccc(/C=N/NC(N)=S)c(Br)c1O	9.01
COc1cc(Br)c(/C=N/NC(=S)Nc2ccccc2)cc1OC	25.7
COc1cc(/C=N/NC(=S)Nc2ccccc2)cc(Br)c1OC	67.1
COc1cc(/C=N/NC(=S)NCCCN2CCOCC2)cc(Br)c1OC	36.9
COc1cc(/C=N/NC(N)=S)cc(Br)c1O	35.6
CNC(=S)N/N=C/c1cc(Br)c(OC)c(OC)c1	43.8
COc1cc(/C=N/NC(=S)Nc2ccc(Oc3ccccc3)cc2)c(Br)c(Br)c1OC	< 0
NC(=S)N/N=C/c1cc(O)c(O)c(Br)c1	47.9
NC(=S)N/N=C/c1cc(O)c(O)c(Br)c1Br	53.6
COc1cc(/C=N/NC(=S)Nc2ccccc2)ccc1O	75.1

System: not listed separately
Test: Cytotoxicity against human HL7702 cells assessed as cell growth inhibition at 20 uM incubated for 48 hrs by MTT assay relative to control
Type: cell-based
Details: HL7702 (L02) cells

SMILES	inhibition at 48 h, 20 µM [%]
CNC(=S)N/N=C/c1cc(OC)c(OC)c(Br)c1Br	63.4
COc1cc(/C=N/NC(=S)Nc2ccccc2)c(Br)c(Br)c1O	27.8
COc1cc(/C=N/NC(=S)Nc2ccc(F)cc2)cc(Br)c1OC	68.6
Oc1cc(/C=N/NC(=S)Nc2ccccc2)c(Br)c(Br)c1O	94.5
COc1ccc(/C=N/NC(N)=S)c(Br)c1O	31.8
COc1cc(Br)c(/C=N/NC(=S)Nc2ccccc2)cc1OC	78.7
COc1cc(/C=N/NC(=S)Nc2ccccc2)cc(Br)c1OC	72.1
COc1cc(/C=N/NC(=S)NCCCN2CCOCC2)cc(Br)c1OC	24.7
COc1cc(/C=N/NC(N)=S)cc(Br)c1O	< 0
CNC(=S)N/N=C/c1cc(Br)c(OC)c(OC)c1	44.3
COc1cc(/C=N/NC(=S)Nc2ccc(Oc3ccccc3)cc2)c(Br)c(Br)c1OC	< 0
NC(=S)N/N=C/c1cc(O)c(O)c(Br)c1	54.8
NC(=S)N/N=C/c1cc(O)c(O)c(Br)c1Br	82.9
COc1cc(/C=N/NC(=S)Nc2ccccc2)ccc1O	9.28

System: SK-OV-3
Test: Antiproliferative activity against human SK-OV-3 cells assessed as cell growth inhibition incubated for 48 hrs by MTT assay
Type: functional, cell-based
Details: SK-OV-3, 48 h
In short: (§1)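 Cells seeded in 96-well plates and exposed to compounds for 48 h; viability read by MTT. Each experiment repeated three times. SK-OV-3 grown in McCOY's 5A, Bel-7402 and HL-7702 in RPMI-1640, HepG2 in DMEM, Caco-2 in MEM.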

SMILES	IC50 [µM]
Oc1cc(/C=N/NC(=S)Nc2ccccc2)c(Br)c(Br)c1O	5.12
NC(=S)N/N=C/c1cc(O)c(O)c(Br)c1Br	19.2

System: Bel-7402
Test: Antiproliferative activity against human Bel-7402 cells assessed as cell growth inhibition incubated for 48 hrs by MTT assay
Type: functional, cell-based
Details: Bel-7402, 48 h
In short: as §1

SMILES	IC50 [µM]
Oc1cc(/C=N/NC(=S)Nc2ccccc2)c(Br)c(Br)c1O	12.3
NC(=S)N/N=C/c1cc(O)c(O)c(Br)c1Br	19.6

System: HepG2
Test: Antiproliferative activity against human HepG2 cells assessed as cell growth inhibition incubated for 48 hrs by MTT assay
Type: functional, cell-based
Details: HepG2, 48 h
In short: as §1

SMILES	IC50 [µM]
Oc1cc(/C=N/NC(=S)Nc2ccccc2)c(Br)c(Br)c1O	7.08
NC(=S)N/N=C/c1cc(O)c(O)c(Br)c1Br	16

System: Caco-2
Test: Antiproliferative activity against human Caco-2 cells assessed as cell growth inhibition incubated for 48 hrs by MTT assay
Type: functional, cell-based
Details: Caco-2, 48 h
In short: as §1

SMILES	IC50 [µM]
Oc1cc(/C=N/NC(=S)Nc2ccccc2)c(Br)c(Br)c1O	9.34
NC(=S)N/N=C/c1cc(O)c(O)c(Br)c1Br	16.4

System: L02
Test: Cytotoxicity against human HL7702 cells assessed as cell growth inhibition incubated for 48 hrs by MTT assay
Type: cell-based
Details: L02, 48 h
In short: as §1

SMILES	IC50 [µM]
Oc1cc(/C=N/NC(=S)Nc2ccccc2)c(Br)c(Br)c1O	5.65
NC(=S)N/N=C/c1cc(O)c(O)c(Br)c1Br	13.5

Target: Poly [ADP-ribose] polymerase 1 (Homo sapiens, UniProt P09874)
Sequence (P09874 whole entry): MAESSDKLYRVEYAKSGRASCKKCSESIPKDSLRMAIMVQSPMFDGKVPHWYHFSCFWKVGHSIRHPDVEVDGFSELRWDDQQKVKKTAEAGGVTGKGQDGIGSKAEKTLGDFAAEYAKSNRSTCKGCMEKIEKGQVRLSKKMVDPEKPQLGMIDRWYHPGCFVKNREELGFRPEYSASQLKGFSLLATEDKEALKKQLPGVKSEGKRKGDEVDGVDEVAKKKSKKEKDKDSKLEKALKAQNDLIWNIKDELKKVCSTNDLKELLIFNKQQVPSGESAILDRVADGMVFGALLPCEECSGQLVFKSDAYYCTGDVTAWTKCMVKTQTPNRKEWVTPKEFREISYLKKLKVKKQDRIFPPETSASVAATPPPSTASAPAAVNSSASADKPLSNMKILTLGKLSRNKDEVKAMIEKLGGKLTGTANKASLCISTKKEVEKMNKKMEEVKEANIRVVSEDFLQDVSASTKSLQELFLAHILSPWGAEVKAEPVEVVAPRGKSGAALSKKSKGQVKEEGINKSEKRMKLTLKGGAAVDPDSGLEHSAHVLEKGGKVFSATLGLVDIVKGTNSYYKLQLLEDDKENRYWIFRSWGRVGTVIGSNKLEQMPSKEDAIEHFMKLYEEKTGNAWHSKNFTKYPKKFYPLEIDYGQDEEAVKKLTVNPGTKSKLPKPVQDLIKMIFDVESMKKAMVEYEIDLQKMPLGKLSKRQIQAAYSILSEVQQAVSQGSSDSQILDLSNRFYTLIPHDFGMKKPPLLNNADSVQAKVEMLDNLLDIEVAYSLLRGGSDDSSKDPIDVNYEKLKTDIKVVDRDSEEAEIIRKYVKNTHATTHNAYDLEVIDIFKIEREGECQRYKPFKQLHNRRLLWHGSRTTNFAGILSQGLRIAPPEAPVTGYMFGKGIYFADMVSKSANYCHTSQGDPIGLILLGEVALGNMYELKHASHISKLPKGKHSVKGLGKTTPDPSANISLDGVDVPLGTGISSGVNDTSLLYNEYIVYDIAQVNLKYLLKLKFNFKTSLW
Details: dose 100.0 nM, time 30.0 min

SMILES	inhibition [%]
CNC(=S)N/N=C/c1cc(OC)c(OC)c(Br)c1Br	32.2
COc1cc(/C=N/NC(=S)Nc2ccc(F)cc2)cc(Br)c1OC	38.1
Oc1cc(/C=N/NC(=S)Nc2ccccc2)c(Br)c(Br)c1O	45.9
COc1cc(/C=N/NC(=S)Nc2ccccc2)cc(Br)c1OC	18.2
COc1cc(/C=N/NC(=S)NCCCN2CCOCC2)cc(Br)c1OC	33
CNC(=S)N/N=C/c1cc(Br)c(OC)c(OC)c1	44.1
COc1cc(/C=N/NC(=S)Nc2ccc(Oc3ccccc3)cc2)c(Br)c(Br)c1OC	23.7
NC(=S)N/N=C/c1cc(O)c(O)c(Br)c1	30.2
NC(=S)N/N=C/c1cc(O)c(O)c(Br)c1Br	37.1

Second part, the compound after the results:

inhibition [%]	SMILES
12.5	COc1cc(/C=N/NC(=S)Nc2ccccc2)c(Br)c(Br)c1O
34.8	COc1ccc(/C=N/NC(N)=S)c(Br)c1O
37	COc1cc(Br)c(/C=N/NC(=S)Nc2ccccc2)cc1OC
42.9	COc1cc(/C=N/NC(N)=S)cc(Br)c1O
20.6	COc1cc(/C=N/NC(=S)Nc2ccccc2)ccc1O
